Data reported in ChEMBL document CHEMBL1137362, “Synthesis and radioligand binding studies of methoxylated 1,2,3,4-tetrahydroisoquinolinium derivatives as ligands of the apamin-sensitive Ca2+-activated K+ channels” (J Med Chem, 2006).

Experiments:
[1] = molecular target: Small conductance calcium-activated potassium channel (Rattus norvegicus) (UniProt P70604+P70606+P70605); assay: Displacement of [125I]apamin from Wistar rat cortical apamin-sensitive site at 10 uM; assay type: protein assay
Procedure, shortened: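 Single-concentration screen at 10 µM: rat cortical synaptosomes (0.2 mg protein/mL) with 10 pM 125I-apamin, 1 h at 0 °C, Tris-HCl pH 7.5 buffer with 5.4 mM KCl and 0.1% BSA. Percent of specific radioligand binding displaced is reported; nonspecific binding defined with 0.1 µM apamin; filtration and scintillation counting; n = 3.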

[2] = molecular target: Small conductance calcium-activated potassium channel (Rattus norvegicus, UniProt P70604+P70606+P70605); assay: Displacement of [125I]apamin from Wistar rat cortical apamin-sensitive site; assay type: protein assay
Rattus norvegicus [3] = species: Rattus norvegicus; assay: Blockade of apamin-sensitive AHP in Wistar rat dopaminergic neurons by electrophysiology assay at 100 uM; assay type: functional, organism-based; conditions: neuron
Procedure, shortened: (§1)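 Intracellular bridge-balance recording of the apamin-sensitive AHP in dopaminergic neurons; drugs dissolved in water. IC50 obtained by fitting E = Emax/[1 + (IC50/x)h]; percent AHP block reported at 100 µM; means ± SEM, n = 3.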

Rattus norvegicus [4] = species: Rattus norvegicus; assay: Blockade of apamin-sensitive AHP in Wistar rat dopaminergic neurons by electrophysiology assay; assay type: functional, organism-based; conditions: Neuron; procedure, shortened: as §1

Structure (SMILES): COc1cc2c(c(OC)c1)C(Cc1ccc3ccccc3c1)N(C)CC2 (stereo unspecified)
- Activity [1]: 0%

Structure (SMILES): COc1ccc(CC2c3c(ccc(OC)c3OC)CC[N+]2(C)C)cc1OC (stereo unspecified)
- Activity [1]: 24%

Structure (SMILES): COc1cc2c(c(OC)c1)C(Cc1ccc3ccccc3c1)[N+](C)(C)CC2 (stereo unspecified)
- Activity [1]: 2%

Structure (SMILES): COc1ccc(CCC2c3cc(OC)c(OC)cc3CC[N+]2(C)C)cc1OC.[I-] (stereo unspecified)
- Activity [1]: 32%
- Ki [2]: 5.4 µM

Structure (SMILES): COc1ccc(CC2c3c(cc(OC)c(OC)c3OC)CCN2C)cc1OC (stereo unspecified)
- Inhibition (Rattus norvegicus [3]): 51.9%
- Activity [1]: 27%

Structure (SMILES): CN1CCc2ccccc2C1Cc1ccc2ccccc2c1 (stereo unspecified)
- Activity [1]: 0%

Structure (SMILES): COc1ccc(CC2c3c(cc(OC)c(OC)c3OC)CC[N+]2(C)C)cc1OC.[I-] (stereo unspecified)
- Activity [1]: 72%
- IC50 (Rattus norvegicus [4]): 9 µM
- Ki [2]: 0.73 µM

Structure (SMILES): COc1cc2c(c(OC)c1OC)C(Cc1ccc3ccccc3c1)[N+](C)(C)CC2.[I-] (stereo unspecified)
- Activity [1]: 53%
- Ki [2]: 2.2 µM

Structure (SMILES): COc1ccc2c(c1OC)C(Cc1ccc3ccccc3c1)[N+](C)(C)CC2 (stereo unspecified)
- Activity [1]: 18%

Structure (SMILES): COc1cc2c(cc1OC)C(CC(C)C)N(C)CC2 (stereo unspecified)
- Activity [1]: 0%

Structure (SMILES): COc1ccc(C[C@H]2c3cc(OC)c(OC)cc3CC[N+]2(C)C)cc1OC.[I-] [LAUDANOSINE METHIODIDE]
- IC50 (Rattus norvegicus [4]): 15 µM
- Ki [2]: 1.3 µM

Structure (SMILES): C[N+]1(C)CCc2ccccc2C1Cc1ccc2ccccc2c1 (stereo unspecified)
- Activity [1]: 1%

Structure (SMILES): COc1cc2c(c(OC)c1)C(Cc1ccc(OC)c(OC)c1)[N+](C)(C)CC2 (stereo unspecified)
- Activity [1]: 20%

Structure (SMILES): COc1cc2c(c(OC)c1)C(Cc1ccc(OC)c(OC)c1)N(C)CC2 (stereo unspecified)
- Activity [1]: 0%

Structure (SMILES): COc1cc2c(c(OC)c1OC)C(Cc1ccc3ccccc3c1)N(C)CC2 (stereo unspecified)
- Activity [1]: 0%

Structure (SMILES): COc1cc2c(cc1OC)C(Cc1ccc3ccccc3c1)N(C)CC2 (stereo unspecified)
- Activity [1]: 6%

Structure (SMILES): COc1ccc2c(c1OC)C(Cc1ccc3ccccc3c1)N(C)CC2 (stereo unspecified)
- Activity [1]: 0%

Structure (SMILES): COc1ccc(CCC2c3cc(OC)c(OC)cc3CCN2C)cc1OC (stereo unspecified)
- Activity [1]: 11%

Structure (SMILES): COc1cc2c(cc1OC)C(Cc1ccc3ccccc3c1)[N+](C)(C)CC2.[I-] (stereo unspecified)
- Activity [1]: 70%
- Ki [2]: 0.91 µM

Structure (SMILES): CCCC1c2cc(OC)c(OC)cc2CC[N+]1(C)C (stereo unspecified)
- Activity [1]: 6%

Structure (SMILES): COc1cc2c(cc1OC)C(CC(C)C)[N+](C)(C)CC2 (stereo unspecified)
- Activity [1]: 0%

Structure (SMILES): COc1ccc2c(c1OC)C(=O)O[C@@H]2[C@H]1c2c(cc3c(c2OC)OCO3)CC[N+]1(C)C.[I-]
- Ki [2]: 3.6 µM

Structure (SMILES): COc1ccc(CC2c3c(ccc(OC)c3OC)CCN2C)cc1OC (stereo unspecified)
- Activity [1]: 3%

Structure (SMILES): CCCC1c2cc(OC)c(OC)cc2CCN1C (stereo unspecified)
- Activity [1]: 0%
